SUMO1 PPI mod: modulators of SUMO1 protein-protein interactions, primary screen, biochemical, uHTS; SUMO1 binding to a labelled peptide, TR-FRET, 1 h; inhibition, % at 20 µM; hit rate 0.33% among 360,000; AID 602429, 2012
UHRF1 binding: UHRF1 methylated DNA binding inhibitors, primary screen, counter-screen for MBD2 inhibitor project, biochemical, TR-FRET, human UHRF1, single concentration; E3 ubiquitin-protein ligase UHRF1 (Homo sapiens), Q96T88; UHRF1 binding to methylated oligo; inhibition, % at 4.4 µM; hit rate 0.75% among 370,000; AID 687016, 2013; in the data active means inhibition above about 21%;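 further: UHRF1 SRA domain binding a hemimethylated CpG hairpin DNA probe; 0% = median of test compound wells and 100% = reference inhibitor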
Target sequence (Q96T88 whole entry, looked up, the tested form may be a part): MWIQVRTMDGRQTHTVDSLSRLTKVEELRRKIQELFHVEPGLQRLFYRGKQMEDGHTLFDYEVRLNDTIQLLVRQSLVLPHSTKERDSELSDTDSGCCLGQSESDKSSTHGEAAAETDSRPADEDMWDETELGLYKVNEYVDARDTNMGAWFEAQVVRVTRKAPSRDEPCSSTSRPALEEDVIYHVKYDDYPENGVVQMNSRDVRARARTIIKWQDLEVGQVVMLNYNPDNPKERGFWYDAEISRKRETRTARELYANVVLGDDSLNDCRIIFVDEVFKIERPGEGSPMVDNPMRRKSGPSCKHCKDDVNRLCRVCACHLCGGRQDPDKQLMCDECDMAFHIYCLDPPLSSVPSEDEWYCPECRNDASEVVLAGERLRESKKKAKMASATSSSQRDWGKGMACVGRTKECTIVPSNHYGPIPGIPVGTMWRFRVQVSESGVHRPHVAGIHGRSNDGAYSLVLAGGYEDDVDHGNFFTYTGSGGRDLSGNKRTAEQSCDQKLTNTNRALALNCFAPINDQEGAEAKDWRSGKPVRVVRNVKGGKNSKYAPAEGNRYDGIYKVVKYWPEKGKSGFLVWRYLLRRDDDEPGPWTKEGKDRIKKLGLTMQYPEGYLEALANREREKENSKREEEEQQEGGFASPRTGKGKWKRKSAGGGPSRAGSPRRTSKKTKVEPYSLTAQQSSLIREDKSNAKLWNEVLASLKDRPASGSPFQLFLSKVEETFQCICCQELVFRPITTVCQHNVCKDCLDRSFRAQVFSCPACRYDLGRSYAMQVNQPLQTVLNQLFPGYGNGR
MBD2 DNA inh: inhibitors of MBD2 binding to methylated DNA, primary screen, biochemical, TR-FRET, DNA-binding domain, human | inhibition, % at 4.4 µM | AID 686964, 2013 | hit rate 0.31% among 370,000 | MBD2 binding to methylated oligonucleotide; in the data active means inhibition above about 13%
DNMT1 block: human DNMT1 methyltransferase inhibitors, primary screen, biochemical, molecular beacon, fluorescence, HinP1I cleavage, uHTS | hit rate 0.83% among 360,000 | inhibition (reported as % activation of signal), % at 10 µM | AID 588458, 2011 | DNA (cytosine-5)-methyltransferase 1 (Homo sapiens), P26358; in the data active means inhibition above about 50%
NS3 helicase inh: inhibitors of HCV NS3 helicase, primary screen, biochemical, Cy5 molecular beacon fluorescence; Hepatitis C virus NS3 helicase; inhibition, % at 10.9 µM; hit rate 0.56% among 290,000; NS3 helicase DNA unwinding;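 active means inhibition above the mean of all tested compounds plus 3 SD, set per campaign, cut at about 35% in these data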;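 further: 0% = DMSO wells and 100% = thioflavine S control wells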
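Test system: hepatitis C virus NS3 helicase domain fragment enzyme. Also added: annealed dual-labelled DNA beacon duplex, ATP-started. Timing: 60 min unwinding reaction at 25 °C after ATP addition. Technique: Cy5 fluorescence. Measure: % inhibition of unwinding.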
DSG3 Ab inh: inhibitors of pemphigus antibody binding to DSG3, primary screen, biochemical, bead-based, flow cytometry, scFv-GFP; Desmoglein-3 (Homo sapiens), P32926; DSG3-coupled beads, scFv-anti-DSG3-GFP binding; active compounds read low; AID 588358, 2011; binding (percent of control), % at 10 µM; hit rate 0.48% among 310,000;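 active means binding more than 3 SD below its plate's average and above zero; inconclusive means below that plate limit but binding exactly zero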;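 further: hits lower antibody fragment binding to DSG3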
NS3 helicase cf: HCV NS3 helicase inhibitors, retest, confirmation, biochemical, Cy5 molecular beacon fluorescence, triplicate; shares compounds with NS3 helicase inh; NS3 helicase DNA unwinding; inhibition, % at 10.9 µM; hit rate 31% among 1,600; AID 1943, 2009;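 active means inhibition above the mean of all tested compounds plus 3 SD, cutoff set per campaign, cut at about 36% in these data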
FID counter trip: compounds displacing fluorescent DNA intercalator, artefact control for HCV NS3 helicase inhibitor project, biochemical, FID fluorescence, triplicate | inhibition, % at 7.9 µM | AID 1945, 2009 | shares compounds with NS3 helicase inh | DNA fluorescent intercalator displacement | hit rate 4% among 1,600;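 further: 0% = vehicle and 100% = reference compound; higher means more displacement of ethidium bromide from the DNA hairpin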
DNA FID DR: compounds displacing fluorescent intercalator from DNA, dose response, counter-screen for HCV NS3 helicase inhibitor project, biochemical, fluorescence; 120 tested, under 10 active; shares compounds with NS3 helicase inh; fluorescent intercalator displacement from DNA; IC50, µM; call rule not given here
* marks the source's active call; other numbers are inactive results; ? = inconclusive; / = no result given. Shown are actives, neighbours in structure and some others; about 2.5% of the full set was active somewhere. Unless noted, no stated cut-off is given here; in the data, active means inhibition above about 37%; inactive means the rest.

SMILES | SUMO1 PPI mod | UHRF1 binding | MBD2 DNA inh | DNMT1 block | NS3 helicase inh | DSG3 Ab inh | NS3 helicase cf | FID counter trip | others
Cc1c(NC(=O)C(C)OC(=O)c2c3c(nc4ccccc24)CCC3)c(=O)n(-c2ccccc2)n1C (stereo not drawn) | 1.8 | 4.1 | 2.3 | 27.8 | 39.0* | / | -24.8 | -27.6
COc1cccc(-n2c(SCc3cc(=O)oc4cc(O)c(O)cc34)nc3ccccc3c2=O)c1 | 2.1 | 15.4 | 7.2 | 30.6 | 85.9* | 89.9 | 134.2* | 0.5 | DNA FID DR=>79.4
CC(COc1ccccc1)N1CCC(CO)(CCc2ccccc2)CC1 (stereo not drawn) | -1.6 | -1.1 | 1.2 | -1.6 | -12.2 | 104.2 | / | /
COC(=O)[C@]12C[C@H](CC(=O)NCC3CCCCC3)C(=O)N(CCc3ccc(OC)c(OC)c3)C1=C[C@H](C1CCCC1)O[C@@H]2C | / | -4.1 | 2.6 | / | / | / | / | /
COc1ccccc1NC(=O)COc1ccc(C(=O)OCC(=O)NC(C)(C)C)cc1OC | 2.3 | 3.0 | 2.2 | -2.3 | 1.9 | 96.9 | / | /
CC12CCCCC1NS(=O)(=O)OC2 (stereo not drawn) | -4.3 | -1.1 | 3.0 | 7.0 | 41.4* | 106.5 | -16.5 | 9.5
Cc1ccc(C)c(NC(=O)c2cc(S(=O)(=O)N3CCCCC3)ccc2N2CCOCC2)c1 | 0.0 | 0.2 | -0.8 | -3.8 | / | 97.3 | / | /
COc1cc(Cl)cc(/C=N\NC(=O)c2ccc3c(c2)OCO3)c1O | 23.7 | -1.1 | -0.9 | 3.0 | / | 99.7 | / | /
Cc1ccc(C(=O)Nc2nnc(CC(=O)N/N=C/c3ccncc3)s2)cc1 | 5.6 | 0.0 | 1.1 | -7.8 | 0.8 | 99.9 | / | /
COc1ccc(/C=C2\SC(=S)N(NS(=O)(=O)c3ccc(C)cc3)C2=O)c(OC)c1 | -8.1 | -1.1 | -10.2 | 4.8 | 110.6* | 111.5 | 79.6* | -26.3
O=C(NC(Cc1ccccc1)C(=O)O)/C(=C\c1ccco1)NC(=O)c1ccccc1 (stereo not drawn) | 1.0 | 0.2 | -3.0 | 13.6 | 36.5* | 104.7 | 54.1* | -16.7
COc1ccc(Cl)cc1N1C(=O)C2CCCN2C1c1ccc(F)c(F)c1 (stereo not drawn) | 9.0 | 0.8 | -4.3 | -1.9 | 4.4 | 104.4 | / | /
Clc1ccc(CN2CCCCCCC2)cc1 | 0.2 | 2.6 | -0.1 | 3.8 | -5.1 | 88.0 | / | /
CN(C)CC(C)(C)CNC(=O)c1cc(=O)c2ccccc2o1 | -4.3 | 1.0 | 0.9 | 38.5 | -0.4 | 101.6 | / | /
O=C(Nc1nc(-c2ccccc2)cs1)C1CCCN(S(=O)(=O)c2cccc([N+](=O)[O-])c2)C1 (stereo not drawn) | -9.2 | 1.3 | 6.9 | -1.6 | -1.7 | 94.2 | / | /
Cc1ccc(S(=O)(=O)Nc2ccc(Br)cc2/C=N/n2cnnc2)cc1 | 0.1 | 19.4 | 8.6 | 5.6 | 36.1* | 85.2 | 37.9* | -7.8
CCOC(=O)c1c(NC(=O)C(C)Sc2cn(C)c3ccccc23)sc2c1CCC2 (stereo not drawn) | 1.6 | -2.1 | -1.2 | -3.1 | 11.8 | 101.6 | / | /
O=C(Nc1cccc(-n2cnnn2)c1)c1cc(Cl)ccc1Cl | -10.3 | 0.7 | -2.1 | 0.6 | 1.5 | 107.5 | / | /
Nc1c(O)ccc2c1C(=O)c1ccccc1C2=O | / | -9.7 | -19.9 | / | 43.2* | / | 10.7 | 27.4
Cc1cc(C(=O)CSc2nc3ccccc3c(=O)n2C)c(C)n1Cc1ccc2c(c1)OCO2 | 19.2 | 3.1 | 5.7 | -7.1 | 40.0* | 93.5 | 2.0 | -18.2
CCOc1ccc(/C=C2\SC(=S)N(NS(=O)(=O)c3ccccc3)C2=O)cc1OC | -10.7 | 2.6 | -2.4 | 2.4 | 41.5* | 99.2 | 79.0* | 5.1
CCc1ccc(/C=C/C(=O)C2C(=O)c3ccccc3C2=O)cc1 | 6.9 | -7.1 | -0.4 | 4.9 | 37.8* | 109.3 | 5.4 | 5.4
O=C1C(=O)N(c2ccccn2)C(c2ccc(Br)cc2)/C1=C(/O)c1ccc(Br)cc1 (stereo not drawn) | -14.0 | 1.4 | 3.5 | 1.2 | 72.7* | 173.8 | 84.8* | -28.1
C/C(=N\Nc1nc(-c2ccc(C)cc2C)cs1)c1cc2ccccc2oc1=O | 0.4 | 2.6 | 1.6 | 5.2 | 7.3 | / | / | /
NNC(=S)Nc1cccc(-c2n[nH]c(=S)o2)c1 | 25.6 | 1.1 | 0.9 | 5.4 | 36.8* | 105.6 | 2.5 | -9.1
SMILES | SUMO1 PPI mod | UHRF1 binding | MBD2 DNA inh | DNMT1 block | NS3 helicase inh | DSG3 Ab inh | NS3 helicase cf | FID counter trip | others
Oc1ccc(-c2[nH]ncc2-c2cccc3cccnc23)c(O)c1 | -6.4 | 1.9 | 1.6 | 1.1 | 2.6 | 101.5 | / | /
O=C1NN(c2ccccc2)C(=O)/C1=C\c1ccccc1OCC(=O)N1CCOCC1 | 4.3 | 10.5 | -5.2 | 5.1 | 49.0* | 102.6 | -16.5 | 0.5
Cc1nnsc1-c1nc2ccccc2n1C(CCc1ccccc1)c1nc2ccccc2[nH]1 (stereo not drawn) | 0.6 | -0.9 | -1.5 | / | / | / | / | /
O=C(NC(=S)NNC(=O)c1ccccc1O)c1ccc([N+](=O)[O-])cc1 | -28.7 | -2.1 | -6.3 | -1.4 | 36.2* | 111.7 | -12.5 | 16.9
O=C(Nc1ccc(Cc2ccncc2)cc1)c1cccc([N+](=O)[O-])c1 | -20.0 | -0.1 | -4.3 | -3.9 | -1.4 | 89.9 | / | /
COc1ccc(CCNC(=O)C2CCC(=O)N(C3CC3)C2)c(OC)c1 (stereo not drawn) | 7.2 | -0.8 | -0.2 | 1.8 | -10.0 | 99.2 | / | /
Oc1c(Br)cc(/C=N/n2c(-c3ccccc3)n[nH]c2=S)c(Br)c1O | / | / | / | / | 39.0* | / | 65.2* | 22.2
COc1ccc(CNC(=O)c2ccc(-c3cnn(C)c3)c3ccoc23)cc1OC | 2.9 | 1.4 | 0.2 | 2.1 | / | / | / | /
O=C1NC(=O)/C(=C\c2ccccc2Oc2ccc(F)c(F)c2)S1 | -2.8 | -0.1 | 1.8 | 5.7 | 55.4* | 103.7 | 26.3 | -1.3

Compound activity (PubChem BioAssay)
